# Data: ChEMBL document CHEMBL1125330, “N-substituted pyrazino[2,3-c][1,2,6]thiadiazine 2,2-dioxides. A new class of diuretics” (J Med Chem, 1992)
# What was measured:
# Rattus norvegicus [1] = assay: Mean urinary output in rats when compound administered at 20 mg/kg po and vehicle dosed at 74.26 umol/kg; assay type: ADME, organism-based, Urine; design: dose 20 mg/kg, route oral; conditions: in vivo
# Summary of the method: (§1)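 Water-loaded male Sprague-Dawley rats (HC/CFY, 175-200 g) fasted and without water for 18 h. Oral gavage of 2.5-160 mg/kg in 1% CMC with 0.1% Tween 80, then distilled water 2.5 mL/100 g po. Urine collected 6 h in metabolic cages, mean output in mL/6 h/kg bw. Unpaired Student t-test against vehicle; dose-response by linear regression.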
# Rattus norvegicus [2] = assay: Volume of urine 3h after the compound was administered 100 mg/kg po in rat; assay type: ADME, organism-based; design: dose 100 mg/kg, route oral; conditions: in vivo
# Summary of the method: (§2)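 Onset/duration protocol: male Sprague-Dawley rats (HC/CFY, 175-200 g), food and water withdrawn for 18 h before and during the test. Single gavage dose in 1% carboxymethyl cellulose/0.1% Tween 80 (0.5 mL/100 g bw), then distilled water load (2.5 mL/100 g bw po). Two rats per metabolic cage, six pairs per group. Urine collected at 0-1, 1-2, 2-3, 3-4 and 4-6 h; Na+ by flame photometry. Vehicle controls; nonpaired Student t-test.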
# Rattus norvegicus [3] = assay: Mean potassium excretion in rats when compound administered at 20 mg/kg po and vehicle dosed at 74.26 umol/kg; assay type: ADME, organism-based; design: dose 20 mg/kg, route oral; conditions: in vivo
# Summary of the method: (§3)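 Male Sprague-Dawley rats (HC/CFY, 175-200 g), no food or water for 18 h before and during the test. Single gavage dose (2.5-160 mg/kg; vehicle 1% carboxymethyl cellulose/0.1% Tween 80, 0.5 mL/100 g bw), then distilled water 2.5 mL/100 g bw po. Individual metabolic cages, 6 h urine. K+ by flame photometry, Cl- colorimetric, as mequiv/6 h/kg bw; unpaired Student t-test vs control.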
# [4] = Ratio of Na+ to K+ excretion at dose; assay type: ADME
# Summary of the method: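 Water-loaded fasted male Sprague-Dawley rats dosed orally in CMC/Tween 80 vehicle and hydrated with water 2.5 mL/100 g. Na+ and K+ in urine pooled over 6 h measured by flame photometry. Na+/K+ excretion ratio computed for each dose; Student t-test against control.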
# Rattus norvegicus [5] = assay: Mean Chlorine excretion in rats when compound administered at 2.5 mg/kg po and vehicle dosed at 9.28 umol/kg; assay type: ADME, organism-based; design: dose 2.5 mg/kg, route oral; conditions: in vivo; summary of the method: as §3
# Rattus norvegicus [6] = assay: Mean sodium excretion in rats when compound administered at 160 mg/kg po and vehicle dosed at 594.07 umol/kg; assay type: ADME, organism-based; design: dose 160 mg/kg, route oral; conditions: in vivo
# Summary of the method: (§4)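 Male Sprague-Dawley rats (HC/CFY, 175-200 g) fasted and water-deprived 18 h before and during the test. Dosed by gavage at 2.5-160 mg/kg in 1% carboxymethyl cellulose/0.1% Tween 80, 0.5 mL/100 g bw. Immediately hydrated with water (2.5 mL/100 g bw, po). Urine collected 6 h in metabolic cages; Na+ and K+ by flame photometry; mean mequiv/6 h/kg bw; nonpaired Student t-test.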
# Rattus norvegicus [7] = assay: Mean potassium excretion in rats when compound administered at 0 mg/kg po and vehicle dosed at 0 umol/kg; assay type: ADME, organism-based; design: dose 0 mg/kg, route oral; conditions: in vivo; summary of the method: as §3
# Rattus norvegicus [8] = species on record: Rattus norvegicus; assay: Mean urinary output in rats (Control/Drug treatment value); value 24.2/47.6; assay type: ADME, organism-based, Urine; conditions: in vivo
# Summary of the method: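 Water-loaded male Sprague-Dawley rats (HC/CFY, 175-200 g), eight per group, deprived of food and water 18 h. Single oral gavage of 20-25 mg/kg (some 10 mg/kg) in 1% CMC/0.1% Tween 80, then distilled water 2.5 mL/100 g bw po. Cumulative urine over 6 h in metabolic cages; mean mL/6 h/kg bw vs vehicle group.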
# Rattus norvegicus [9] = assay: Volume of urine 6 hr after the compound was administered 100 mg/kg po in rat; assay type: ADME, organism-based; design: dose 100 mg/kg, route oral; conditions: in vivo; summary of the method: as §2
# Rattus norvegicus [10] = species on record: Rattus norvegicus; assay: Dose required to produce increase in 50 % in urine production vs control groups; assay type: functional; conditions: Rattus norvegicus, Urine
# Summary of the method: (§5)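 Male Sprague-Dawley rats (HC/CFY, 175-200 g), fasted and water-deprived 18 h before and during the test. Compound dosed by gavage in 1% carboxymethyl cellulose/0.1% Tween 80, then water load 2.5 mL/100 g bw po. Urine collected 6 h in metabolic cages; Na+ by flame photometry. Effective doses vs vehicle controls derived by linear regression of dose-response data.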
# Rattus norvegicus [11] = assay: Mean sodium excretion in rats when compound administered at 10 mg/kg po and vehicle dosed at 37.13 umol/kg; assay type: ADME, organism-based; design: dose 10 mg/kg, route oral; conditions: in vivo; summary of the method: as §4
# Rattus norvegicus [12] = species on record: Rattus norvegicus; assay: Dose required to produce increase in 200 % in urine production vs control groups; assay type: functional; summary of the method: as §5
# Rattus norvegicus [13] = assay: Mean sodium excretion in rats when compound administered at 80 mg/kg po and vehicle dosed at 297.03 umol/kg; assay type: ADME, organism-based; design: dose 80 mg/kg, route oral; conditions: in vivo; summary of the method: as §4
# Rattus norvegicus [14] = assay: Urinary sodium 4 hr after the compound was administered 100 mg/kg po in rat; assay type: ADME, organism-based, Urine; design: dose 100 mg/kg, route oral; conditions: in vivo
# Summary of the method: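 Onset and duration study in fasted, water-loaded male Sprague-Dawley rats housed two per metabolic cage, six pairs per group. Single oral dose given, then water 2.5 mL/100 g po. Urine volume and sodium (flame photometry) measured over 0-1, 1-2, 2-3, 3-4 and 4-6 h intervals. Mean values compared with vehicle by Student t-test.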
# Rattus norvegicus [15] = assay: Mean potassium excretion in rats when compound administered at 10 mg/kg po and vehicle dosed at 37.13 umol/kg; assay type: ADME, organism-based; design: dose 10 mg/kg, route oral; conditions: in vivo; summary of the method: as §3
# Rattus norvegicus [16] = assay: Mean Chlorine excretion in rats when compound administered at 80 mg/kg po and vehicle dosed at 297.03 umol/kg; assay type: ADME, organism-based; design: dose 80 mg/kg, route oral; conditions: in vivo; summary of the method: as §3
# Rattus norvegicus [17] = assay: Mean urinary output in rats when compound administered at 160 mg/kg po and vehicle dosed at 594.07 umol/kg; assay type: ADME, organism-based, Urine; design: dose 160 mg/kg, route oral; conditions: in vivo; summary of the method: as §1
compound,measurement,setting,value
CCc1nc2c(nc1C)C(N)=NS(=O)(=O)N2CC,V,Rattus norvegicus [1],42.25 ml 6hr-1 (kg of body weight)-1
same,Urine volume,Rattus norvegicus [2],5.52 mL
same,K,Rattus norvegicus [3],0.63 m equiv 6hr-1 kg-1 (body weight)-1
same,Ratio,[4],2.43 [middle of 8 runs]
same,Cl-,Rattus norvegicus [5],1.21 m equiv 6hr-1 kg-1 (body weight)-1
same,Na,Rattus norvegicus [6],6.14 m equiv 6hr-1 kg-1 (body weight)-1
same,K,Rattus norvegicus [7],0.49 m equiv 6hr-1 kg-1 (body weight)-1
same,V,Rattus norvegicus [8],2
same,Urine volume,Rattus norvegicus [9],1.99 mL
same,ED50,Rattus norvegicus [10],9.17 mg/kg
same,Na,Rattus norvegicus [11],1.21 m equiv 6hr-1 kg-1 (body weight)-1
same,ED200,Rattus norvegicus [12],87.61 mg/kg
same,Na,Rattus norvegicus [13],5.1 m equiv 6hr-1 kg-1 (body weight)-1
same,Urinary Na+,Rattus norvegicus [14],0.27 m equiv
same,K,Rattus norvegicus [15],0.72 m equiv 6hr-1 kg-1 (body weight)-1
same,Cl-,Rattus norvegicus [16],8.04 m equiv 6hr-1 kg-1 (body weight)-1
same,V,Rattus norvegicus [17],74.26 ml 6hr-1 (kg of body weight)-1
